From ChEMBL document CHEMBL3352166, “Structure-guided design and development of novel benzimidazole class of compounds targeting DNA gyraseB enzyme of Staphylococcus aureus” (Bioorg Med Chem, 2014)
In brackets after ≈: the same amount, converted by molar mass.

Key:
[1] = target: DNA gyrase subunit B (Staphylococcus aureus, UniProt P0A0K8); experiment: Inhibition of Staphylococcus aureus DNA gyrase B ATPase activity
[2] = target: DNA gyrase (Staphylococcus aureus, UniProt P0A0K8+P20831); experiment: Inhibition of Staphylococcus aureus DNA gyrase-mediated supercoiling of relaxed DNA using pBR 322 as substrate by agarose gel electrophoresis analysis; type: protein-complex assay
[3] = test system: Staphylococcus aureus; experiment: Inhibition of biofilm formation in methicillin-resistant Staphylococcus aureus MTCC 96 after 24 hr incubation by tissue culture plate method; conditions: MTCC 96, 24 h
[4] = Cytotoxicity against human HEK293 cells assessed as reduction in cell viability at 100 uM after 72 hrs by MTT assay; type: cell-based; conditions: read-out: INH
Procedure, shortened: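 HEK-293 cells were seeded at 5000 per well and left 24 h, then washed. They were exposed to 100 µM in RPMI + 5% FBS + 1% penicillin/streptomycin, with final DMSO ≤0.5%, for 72 h at 37 °C in 5% CO2. DMSO-treated cultures served as controls. Viability was read by MTT at 570 nm, in triplicate, as percentage inhibition.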

[5] = test system: Staphylococcus aureus; experiment: Antimicrobial activity against Staphylococcus aureus MTCC 3160 after 16 to 24 hrs by agar dilution method; type: functional
Procedure, shortened: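 MIC by agar dilution per CLSI on Mueller-Hinton agar. Overnight colonies were suspended to about 10^6 cfu/mL, and 1 mL was added to 19 mL medium. Compounds were made up in 0.9% saline and tested over about 10 doubling dilutions, 100 µM to 0.1 µM. Plates ran 16-20 h at 35 °C in ambient air. MIC was the lowest concentration preventing visible growth.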

[6] = test system: Staphylococcus aureus; experiment: Antimicrobial activity against methicillin-resistant Staphylococcus aureus MTCC 96 after 16 to 24 hrs by agar dilution method; type: functional
Procedure, shortened: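 Agar dilution per CLSI guidelines on Mueller-Hinton agar. Overnight colonies suspended to about 10^6 cfu/mL, and 1 mL added to 19 mL medium. Stocks in 0.9% saline, tested over about 10 doubling dilutions from 100 µM to 0.1 µM. Plates incubated at 35 °C in ambient air for 16-20 h. MIC taken as the lowest concentration preventing visible growth.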

DNA gyrase, sequence (P0A0K8 whole entry): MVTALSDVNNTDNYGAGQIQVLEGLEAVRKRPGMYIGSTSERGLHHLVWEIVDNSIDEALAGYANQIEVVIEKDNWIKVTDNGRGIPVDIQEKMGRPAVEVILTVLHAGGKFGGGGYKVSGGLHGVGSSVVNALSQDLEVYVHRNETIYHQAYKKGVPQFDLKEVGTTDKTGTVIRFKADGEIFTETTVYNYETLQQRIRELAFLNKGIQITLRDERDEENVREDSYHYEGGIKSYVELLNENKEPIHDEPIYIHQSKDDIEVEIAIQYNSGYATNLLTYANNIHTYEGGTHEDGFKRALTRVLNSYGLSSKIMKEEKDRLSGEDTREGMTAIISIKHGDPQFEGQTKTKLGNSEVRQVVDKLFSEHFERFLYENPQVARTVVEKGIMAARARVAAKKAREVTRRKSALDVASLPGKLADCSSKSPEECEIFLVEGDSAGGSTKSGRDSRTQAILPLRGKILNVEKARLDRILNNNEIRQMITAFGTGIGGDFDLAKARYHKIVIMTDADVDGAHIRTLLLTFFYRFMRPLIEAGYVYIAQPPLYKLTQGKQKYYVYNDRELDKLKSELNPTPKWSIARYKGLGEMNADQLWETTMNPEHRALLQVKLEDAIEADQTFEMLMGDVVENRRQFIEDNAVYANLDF
DNA gyrase, sequence (P20831 whole entry): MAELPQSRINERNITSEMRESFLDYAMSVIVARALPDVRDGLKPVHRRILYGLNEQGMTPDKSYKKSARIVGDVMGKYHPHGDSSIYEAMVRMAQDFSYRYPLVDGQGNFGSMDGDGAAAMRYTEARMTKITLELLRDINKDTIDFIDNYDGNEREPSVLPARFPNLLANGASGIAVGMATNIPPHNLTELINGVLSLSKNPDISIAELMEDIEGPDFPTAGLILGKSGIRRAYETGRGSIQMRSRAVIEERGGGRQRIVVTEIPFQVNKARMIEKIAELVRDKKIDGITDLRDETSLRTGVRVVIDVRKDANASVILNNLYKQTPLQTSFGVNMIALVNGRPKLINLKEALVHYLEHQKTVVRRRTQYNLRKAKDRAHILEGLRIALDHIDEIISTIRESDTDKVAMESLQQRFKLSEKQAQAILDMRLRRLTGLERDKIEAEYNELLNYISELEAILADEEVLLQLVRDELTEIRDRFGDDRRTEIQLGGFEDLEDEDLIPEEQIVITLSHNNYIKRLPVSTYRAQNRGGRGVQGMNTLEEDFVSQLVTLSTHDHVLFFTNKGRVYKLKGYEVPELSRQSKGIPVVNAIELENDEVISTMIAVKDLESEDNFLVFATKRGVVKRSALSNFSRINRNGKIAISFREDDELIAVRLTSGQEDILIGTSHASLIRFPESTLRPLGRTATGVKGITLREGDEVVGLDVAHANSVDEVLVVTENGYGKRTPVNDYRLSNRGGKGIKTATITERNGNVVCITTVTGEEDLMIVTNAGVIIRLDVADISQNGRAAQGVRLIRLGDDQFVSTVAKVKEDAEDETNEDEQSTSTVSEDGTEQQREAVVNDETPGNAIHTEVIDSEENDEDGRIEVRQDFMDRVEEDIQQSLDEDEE
DNA gyrase subunit B, sequence (P0A0K8 whole entry): as the sequence (P0A0K8 whole entry) above

## Cc1sc2nc(SCC(=O)Nc3cccc(C(=O)O)c3)nc(O)c2c1C
[1]
  IC50: 17.3 µM
[2]
  IC50: 8.22 µM

## Cc1sc2nc(SCC(=O)Nc3ccc(Cl)c(C(=O)O)c3)nc(O)c2c1C
[1]
  IC50: 77.3 µM
[2]
  IC50: > 50 µM

## O=c1nc(/C=C/c2ccc(/C=C/c3cc(C(F)(F)F)[nH]c(=O)n3)cc2)cc(C(F)(F)F)[nH]1
[1]
  IC50: 42.2 µM
[2]
  IC50: 24.9 µM

## CNc1cc(CCNC(=O)c2ccc3oc(O)nc3c2)nc(-c2ccncc2)n1
[1]
  IC50: 92.1 µM
[2]
  IC50: > 50 µM

## CC(=O)Nc1ccc(OCC[n+]2ccc(CCS(=O)(=O)[O-])cc2)cc1
[1]
  IC50: 77.1 µM
[2]
  IC50: 45.1 µM

## Cc1cc2ncn(CC(O)COc3cccc(C(=O)O)c3)c2cc1C (stereo not drawn)
[1]
  IC50: 12.9 µM
[2]
  IC50: 3.13 µM

## O=C(O)CCCC(=O)Nc1ccc(-c2nc3ccccc3[nH]2)cc1
[1]
  IC50: 12.6 µM
[2]
  IC50: 2.9 µM

## O=C(O)CCC(=O)Nc1ccc(NC(=O)c2ccco2)cc1
[1]
  IC50: 12.9 µM
[2]
  IC50: 3.13 µM

## CC(Cc1c[nH]c2ccccc12)NC(=O)CSS(=O)(=O)O (stereo not drawn)
[1]
  IC50: 89.9 µM
[2]
  IC50: > 50 µM

## CCc1cc(=O)nc(SCC(=O)Nc2cccc(C(=O)O)c2)[nH]1
[1]
  IC50: 65 µM
[2]
  IC50: > 50 µM

## CCOc1cc(/C=C(\C#N)c2nc3ccc(C)cc3[nH]2)ccc1OCC(=O)O
[1]
  IC50: 82.1 µM
[2]
  IC50: > 50 µM

## O=C(O)CC(=O)Nc1ccc(-c2nc3ccccc3[nH]2)cc1
[1]
  IC50: 6.91 µM
[3]
  IC50: 47.8 µM
[4]
  cytotoxicity at 72 h, 100 µM: 7.2%
[5]
  MIC: 42.3 µM (≈ 12.5 µg/mL)
[6]
  MIC: 21.2 µM (≈ 6.25 µg/mL)
[2]
  IC50: 6.12 µM

## O=C(O)CCC(=O)Nc1ccc(-c2nc3ccccc3[nH]2)cc1
[1]
  IC50: 7.32 µM
[3]
  IC50: 88.3 µM
[4]
  cytotoxicity at 72 h, 100 µM: 2.9%
[5]
  MIC: 20.2 µM (≈ 6.25 µg/mL)
[6]
  MIC: 40.4 µM (≈ 12.5 µg/mL)
[2]
  IC50: 6.12 µM

## COC(=O)CCCC(=O)Nc1ccc(-c2nc3ccccc3[nH]2)cc1
[1]
  IC50: 36.3 µM
[3]
  IC50: > 100 µM
[4]
  cytotoxicity at 72 h, 100 µM: 9.7%
[5]
  MIC: 148 µM (≈ 50 µg/mL)
[6]
  MIC: 148 µM (≈ 50 µg/mL)
[2]
  IC50: 25 µM

## O=C(O)CCCCC(=O)Nc1ccc(-c2nc3ccccc3[nH]2)cc1
[1]
  IC50: 5.7 µM
[3]
  IC50: 81.5 µM
[4]
  cytotoxicity at 72 h, 100 µM: 32.1%
[5]
  MIC: 37 µM (≈ 12.5 µg/mL)
[6]
  MIC: 37 µM (≈ 12.5 µg/mL)
[2]
  IC50: 6.12 µM

## O=C(O)CC(=O)Nc1ccc(-c2nc3cc(F)ccc3[nH]2)cc1
[1]
  IC50: 13.4 µM
[3]
  IC50: > 100 µM
[4]
  cytotoxicity at 72 h, 100 µM: 18.1%
[5]
  MIC: 79.8 µM (≈ 25 µg/mL)
[6]
  MIC: 79.8 µM (≈ 25 µg/mL)
[2]
  IC50: 16.3 µM

## O=C(O)CCC(=O)Nc1ccc(-c2nc3cc(F)ccc3[nH]2)cc1
[1]
  IC50: 17.6 µM
[3]
  IC50: 82.7 µM
[4]
  cytotoxicity at 72 h, 100 µM: 28.7%
[5]
  MIC: 38.2 µM (≈ 12.5 µg/mL)
[6]
  MIC: 38.2 µM (≈ 12.5 µg/mL)
[2]
  IC50: 12 µM

## COC(=O)CCCC(=O)Nc1ccc(-c2nc3cc(F)ccc3[nH]2)cc1
[1]
  IC50: 18.6 µM
[3]
  IC50: 59.3 µM
[4]
  cytotoxicity at 72 h, 100 µM: 33.8%
[5]
  MIC: 70.3 µM (≈ 25 µg/mL)
[6]
  MIC: 32.2 µM (≈ 11.4 µg/mL)
[2]
  IC50: 10.7 µM

## O=C(O)CCCCC(=O)Nc1ccc(-c2nc3cc(F)ccc3[nH]2)cc1
[1]
  IC50: 15.3 µM
[3]
  IC50: > 100 µM
[4]
  cytotoxicity at 72 h, 100 µM: 29%
[5]
  MIC: 35.2 µM (≈ 12.5 µg/mL)
[6]
  MIC: 59.3 µM (≈ 21.1 µg/mL)
[2]
  IC50: 7.1 µM

## O=C(O)CC(=O)Nc1ccc(-c2nc3cc(Cl)ccc3[nH]2)cc1
[1]
  IC50: 26.3 µM
[3]
  IC50: > 100 µM
[4]
  cytotoxicity at 72 h, 100 µM: 25.6%
[5]
  MIC: 75.8 µM (≈ 25 µg/mL)
[6]
  MIC: 75.8 µM (≈ 25 µg/mL)
[2]
  IC50: 18.2 µM

## O=C(O)CCC(=O)Nc1ccc(-c2nc3cc(Cl)ccc3[nH]2)cc1
[1]
  IC50: 11.2 µM
[3]
  IC50: 53.2 µM
[4]
  cytotoxicity at 72 h, 100 µM: 31.7%
[5]
  MIC: 36.4 µM (≈ 12.5 µg/mL)
[6]
  MIC: 36.4 µM (≈ 12.5 µg/mL)
[2]
  IC50: 9.8 µM

## O=C(O)CCCC(=O)Nc1ccc(-c2nc3cc(Cl)ccc3[nH]2)cc1
[1]
  IC50: 9.85 µM
[3]
  IC50: > 100 µM
[4]
  cytotoxicity at 72 h, 100 µM: 45.5%
[5]
  MIC: 34.9 µM (≈ 12.5 µg/mL)
[6]
  MIC: 69.8 µM (≈ 25 µg/mL)
[2]
  IC50: 9.13 µM
